Experimental data of several laboratories.
Target: Dual specificity mitogen-activated protein kinase kinase 7 (MAP2K7, Homo sapiens, UniProt O14733)
Residues used in one study (O14733 1-419): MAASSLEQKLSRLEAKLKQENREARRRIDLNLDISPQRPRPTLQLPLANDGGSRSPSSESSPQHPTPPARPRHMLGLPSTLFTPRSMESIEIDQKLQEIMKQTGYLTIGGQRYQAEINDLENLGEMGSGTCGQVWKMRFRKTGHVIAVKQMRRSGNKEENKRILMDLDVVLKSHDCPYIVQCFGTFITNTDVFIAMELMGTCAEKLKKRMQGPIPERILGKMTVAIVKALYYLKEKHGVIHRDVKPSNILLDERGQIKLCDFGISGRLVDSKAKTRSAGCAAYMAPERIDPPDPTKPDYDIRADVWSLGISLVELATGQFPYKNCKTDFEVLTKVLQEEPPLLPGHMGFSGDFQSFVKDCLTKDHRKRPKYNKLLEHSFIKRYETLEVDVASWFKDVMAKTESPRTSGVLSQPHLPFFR

F[C@@H]1CCN(c2nccc(-c3cnn4ncccc34)n2)C1 has a remaining binding of 100% (binding; 1 µM).
For CC(C)(C)c1nc(-c2cccc(NS(=O)(=O)c3c(F)cccc3F)c2F)c(-c2ccnc(N)n2)s1, the remaining activity was 78% (enzyme activity; inhibitor; radiometric; 1 µM).
The inhibition of CCN(CC)CCNC(=O)c1c(C)[nH]c(/C=C2\C(=O)Nc3ccc(F)cc32)c1C is reported as 31% (enzyme activity; inhibitor; 10 µM).
O=C(Nc1cnn(-c2csc(C(=O)NC3COC3)c2)c1)Nc1c(F)cccc1Cl has a remaining activity of 135% (enzyme activity; inhibitor; 5 µM).
For Cc1cc(NC(=O)c2cccc(S(F)(F)(F)(F)F)c2)cc(-n2ccn3nc(-c4cccnc4)cc23)c1, the remaining binding was 89.7% (cell-free assay; competition with immobilised ligand; 1 µM).
The inhibition of CNC(=O)c1cc(Oc2ccc(NC(=O)Nc3ccc(Cl)c(C(F)(F)F)c3)cc2)ccn1 is reported as 40% (enzyme activity; inhibitor; 10 µM).
Nc1ncnc2occ(-c3ccc(NC(=O)Nc4cc(C(F)(F)F)ccc4F)cc3)c12 has a remaining signal of 2.9% (cell-free assay; inhibitor; 20 µM).
For Cc1ccc(C(=O)Nc2ccc(CN3CCN(C)CC3)c(C(F)(F)F)c2)cc1C#Cc1cnc2cccnn12, the remaining activity was 75% (enzyme activity; inhibitor; 23.5 nM).
With CC(C)(C)c1nc2c(s1)c1nc(N)ncc1c1ccc(NS(=O)(=O)c3c(F)cccc3F)c(F)c12 the remaining activity was 83% (enzyme activity; inhibitor; radiometric; 1 µM).
C[C@H](NC(=O)c1cnc2n1[C@](C)(Cc1ccc(C#N)cc1)C(=O)N2c1cc(Cl)c(F)c(Cl)c1)C(=O)NC1(c2ccccn2)CC1 gave a remaining binding of 100% (cell-free assay; competition with immobilised ligand; 1 µM).
With Cc1sc(C(=O)NC2COC2)cc1-n1cc(NC(=O)Nc2c(F)cccc2Cl)cn1 the remaining activity was 120% (enzyme activity; inhibitor; 10 µM).
The remaining binding of N[C@@H]1CCN(c2nccc(-c3cnn4ncccc34)n2)C1 is reported as 100% (binding; 1 µM).
